In one data set the test system is HCT-116 cells. Nature of the data set: MTT anticancer assay on colorectal cancer cell line HCT-116. To be noted: for SI (selectivity index): HCT-116 cells over normal colonocytes; for IC50: Homo sapiens, HCT-116, 72 h, read-out: IC50 HCT-116, MTT, 72 h, mean ± SEM. It is filed as cell-based, human. In short, it runs like this: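 MTT viability assay on human colorectal carcinoma HCT-116 cells exposed to test compounds. Data are mean ± SEM of three measurements. Differences between treatments were tested by one-way ANOVA with Tukey's test, with significance at p < 0.05.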

The subject of a further data set is normal colonocyte. Nature of the data set: MTT cytotoxicity on normal colonic epithelial cells. It is filed as cell-based, rat. To be noted: concentration at 100% cell viability (safe dose), 72 h, mean ± SEM. In outline:
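Normal colonic epithelial cells were isolated by the Follmann & Birkner method, with modifications. Cytotoxicity of test compounds on these colonocytes was measured by MTT assay to define safe concentrations. Data are mean ± SEM of three measurements. Differences were tested by one-way ANOVA with Tukey's test, with significance at p < 0.05.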

For the next data set, the system named is HCT-116 cell line. To be noted: read-out: IC50 cytotoxicity HCT-116 cell line; cited from earlier work.

Molecules are shown by their SMILES.

This is an account of results in PMC11170630 (ACS Omega, 2024).

For `O=c1c(Cc2ccccc2)nc2ccccc2n1Cc1cn(-c2ccc(I)cc2)nn1` [Compound 15], in the data set on HCT-116 cells, the “SI (selectivity index)” value came out at 3.244 and the half-maximal inhibitory concentration (IC50) worked out at 135 ± 9 nM. For the same compound, in the data set on normal colonocyte, the EC100 normal colonocyte turned out to be 0.103 ± 0.008 µM.

In the case of `O=c1c(Cc2ccccc2)nc2ccccc2n1Cc1cn(-c2ccc(O)cc2)nn1` [Compound 16], in the data set with HCT-116 cells, the “SI (selectivity index)” value turned out to be 5.000 and the IC50 was 222 nM. Besides, the EC100 normal colonocyte in the data set on normal colonocyte amounted to 0.556 ± 0.031 µM.

Regarding `O=C(O)CNC(=O)c1ccc(-n2cc(Cn3c(=O)c(Cc4ccccc4)nc4ccccc43)nn2)cc1` [Compound 17], in the data set on HCT-116 cells, the “SI (selectivity index)” value worked out at 3.263 and the IC50 worked out at 114 ± 1 nM. In the data set with normal colonocyte, the EC100 normal colonocyte worked out at 0.169 ± 0.036 µM.

Turning to `CC(=O)c1ccc(-n2cc(Cn3c(=O)c(Cc4ccccc4)nc4ccccc43)nn2)cc1` [Compound 18], in the data set on HCT-116 cells, the “SI (selectivity index)” value is listed as 10.633 and the IC50 worked out at 218 nM. In addition, the EC100 normal colonocyte in the data set with normal colonocyte was found to be 0.212 ± 0.010 µM.

Consider `CC(=O)NS(=O)(=O)c1ccc(-n2cc(Cn3c(=O)c(Cc4ccccc4)nc4ccccc43)nn2)cc1` [Compound 19], for which the “fold lower anticancer activity than compound 20” value in the data set with HCT-116 cells (HCT-116 IC50, compared to 20) is 4.6 fold. Further, in the data set on HCT-116 cells, the “SI (selectivity index)” value worked out at 1.211 and the half-maximal inhibitory concentration (IC50) was 331 ± 4 nM. Also, the EC100 normal colonocyte in the data set with normal colonocyte is 0.150 ± 0.015 µM.

In the case of `COc1cccc2c1C(=O)c1c(O)c3c(c(O)c1C2=O)C[C@@](O)(C(=O)CO)C[C@@H]3O[C@H]1C[C@H](N)[C@H](O)[C@H](C)O1` [DOX, doxorubicin, reference compound], in the data set on HCT-116 cells, the “SI (selectivity index)” value is 0.357 and the half-inhibitory concentration (IC50) came out at 761 ± 50 nM. Moreover, the half-maximal inhibitory concentration (IC50) in the data set with HCT-116 cell line was 9630 nM. In addition, the EC100 normal colonocyte in the data set with normal colonocyte was determined as 0.074 ± 0.008 µM.

In the case of `CNC(=O)c1cc(Oc2ccc(NC(=O)Nc3ccc(Cl)c(C(F)(F)F)c3)cc2)ccn1` [sorafenib], the IC50 with HCT-116 cell line is 9400 nM.
